Square brackets hold non-standard residues; d marks the D form. Peptide text beside a SMILES is read from it. * marks the point of attachment. ξ: configuration not given here. ξαMeF = CC(N)(Cc1ccccc1)C(=O)O; PhAc = O=C(Cc1ccccc1)*
These molecules were tested on Canis familiaris (assay: Renal vasodilator activity in anesthetized dogs and percent change in renal blood flow (RBF) was determined at 3 ug/kg min).
Assay type: functional, Canis lupus familiaris, Kidney
Outline: (§1)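 Primary screen in anesthetized dogs (7-17 kg). Drug infused separately at 3, 30 and 300 µg/(kg min), each infusion lasting 5 min, at about 15-min intervals. Read-outs are renal blood flow, mean arterial blood pressure, heart rate, and RVR (MABP / mean RBF), as percent change. Significance thresholds are defined per number of dogs; n = 1-3 dogs.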

Row | Structure (SMILES) | Change [%]
1 | CC(Cc1ccccc1)(NC(=O)[C@@H]1CCCN1C(=O)CCCc1ccc(O)cc1)C(=O)N[C@@H](CCCN=C(N)N)C(=O)O (stereo partly specified) | 8
2 | CC(Cc1ccccc1)(NC(=O)[C@@H]1CCCN1C(=O)Cc1ccccc1)C(=O)N[C@@H](CCCN=C(N)N)C(=O)O (stereo partly specified) (PhAc-Pro-[ξαMeF]-Arg-OH) | 4
3 | CC(Cc1ccccc1)(NC(=O)[C@@H]1CCCN1C(=O)CCCc1ccccc1)C(=O)N[C@@H](CCCN=C(N)N)C(=O)O (stereo partly specified) | 0

Each molecule was assayed on Canis familiaris (assay: Renal vasodilator activity in anesthetized dogs and percent change in heart rate (HR) was determined at 300 ug/kg min).
Assay type: functional, Canis lupus familiaris
Outline: as §1

Row | Structure (SMILES) | Change [%]
4 | CC(Cc1ccccc1)(NC(=O)[C@@H]1CCCN1C(=O)CCCc1ccc(O)cc1)C(=O)N[C@@H](CCCN=C(N)N)C(=O)O (stereo partly specified) | 0
5 | CC(Cc1ccccc1)(NC(=O)[C@@H]1CCCN1C(=O)Cc1ccccc1)C(=O)N[C@@H](CCCN=C(N)N)C(=O)O (stereo partly specified) (PhAc-Pro-[ξαMeF]-Arg-OH) | 0
6 | CC(Cc1ccccc1)(NC(=O)[C@@H]1CCCN1C(=O)CCCc1ccccc1)C(=O)N[C@@H](CCCN=C(N)N)C(=O)O (stereo partly specified) | -1

These molecules were tested on Canis familiaris (assay: Renal vasodilator activity in anesthetized dogs and percent change in renal vascular resistance (RVR) was determined at 30 ug/kg min).
Assay type: functional, Canis lupus familiaris
Outline: as §1

Row | Structure (SMILES) | Change [%]
7 | CC(Cc1ccccc1)(NC(=O)[C@@H]1CCCN1C(=O)CCCc1ccc(O)cc1)C(=O)N[C@@H](CCCN=C(N)N)C(=O)O (stereo partly specified) | -9
8 | CC(Cc1ccccc1)(NC(=O)[C@@H]1CCCN1C(=O)Cc1ccccc1)C(=O)N[C@@H](CCCN=C(N)N)C(=O)O (stereo partly specified) (PhAc-Pro-[ξαMeF]-Arg-OH) | 0
9 | CC(Cc1ccccc1)(NC(=O)[C@@H]1CCCN1C(=O)CCCc1ccccc1)C(=O)N[C@@H](CCCN=C(N)N)C(=O)O (stereo partly specified) | -1.8

These molecules were tested on Canis familiaris (assay: Renal vasodilator activity in anesthetized dogs and percent change in heart rate (HR) was determined at 30 ug/kg min).
Assay type: functional, Canis lupus familiaris
Outline: as §1

Row | Structure (SMILES) | Change [%]
10 | CC(Cc1ccccc1)(NC(=O)[C@@H]1CCCN1C(=O)CCCc1ccc(O)cc1)C(=O)N[C@@H](CCCN=C(N)N)C(=O)O (stereo partly specified) | 0
11 | CC(Cc1ccccc1)(NC(=O)[C@@H]1CCCN1C(=O)Cc1ccccc1)C(=O)N[C@@H](CCCN=C(N)N)C(=O)O (stereo partly specified) (PhAc-Pro-[ξαMeF]-Arg-OH) | -2
12 | CC(Cc1ccccc1)(NC(=O)[C@@H]1CCCN1C(=O)CCCc1ccccc1)C(=O)N[C@@H](CCCN=C(N)N)C(=O)O (stereo partly specified) | 0

What follows are molecules tested on Canis familiaris (assay: Renal vasodilator activity in anesthetized dogs and percent change in mean arterial blood pressure (MABP) was determined at 30 ug/kg min).
Assay type: functional, Canis lupus familiaris
Outline: as §1

Row | Structure (SMILES) | Change [%]
13 | CC(Cc1ccccc1)(NC(=O)[C@@H]1CCCN1C(=O)CCCc1ccc(O)cc1)C(=O)N[C@@H](CCCN=C(N)N)C(=O)O (stereo partly specified) | 2
14 | CC(Cc1ccccc1)(NC(=O)[C@@H]1CCCN1C(=O)Cc1ccccc1)C(=O)N[C@@H](CCCN=C(N)N)C(=O)O (stereo partly specified) (PhAc-Pro-[ξαMeF]-Arg-OH) | 0
15 | CC(Cc1ccccc1)(NC(=O)[C@@H]1CCCN1C(=O)CCCc1ccccc1)C(=O)N[C@@H](CCCN=C(N)N)C(=O)O (stereo partly specified) | 2.8

Each molecule was assayed on Canis familiaris (assay: Renal vasodilator activity in anesthetized dogs and percent change in mean arterial blood pressure (MABP) was determined at 3 ug/kg min).
Assay type: functional, Canis lupus familiaris
Outline: as §1

Row | Structure (SMILES) | Change [%]
16 | CC(Cc1ccccc1)(NC(=O)[C@@H]1CCCN1C(=O)CCCc1ccc(O)cc1)C(=O)N[C@@H](CCCN=C(N)N)C(=O)O (stereo partly specified) | -4
17 | CC(Cc1ccccc1)(NC(=O)[C@@H]1CCCN1C(=O)Cc1ccccc1)C(=O)N[C@@H](CCCN=C(N)N)C(=O)O (stereo partly specified) (PhAc-Pro-[ξαMeF]-Arg-OH) | 0
18 | CC(Cc1ccccc1)(NC(=O)[C@@H]1CCCN1C(=O)CCCc1ccccc1)C(=O)N[C@@H](CCCN=C(N)N)C(=O)O (stereo partly specified) | 3

These molecules were tested on Canis familiaris (assay: Renal vasodilator activity in anesthetized dogs and percent change in renal blood flow (RBF) was determined at 300 ug/kg min).
Assay type: functional, Canis lupus familiaris, Kidney
Outline: as §1

Row | Structure (SMILES) | Change [%]
19 | CC(Cc1ccccc1)(NC(=O)[C@@H]1CCCN1C(=O)CCCc1ccc(O)cc1)C(=O)N[C@@H](CCCN=C(N)N)C(=O)O (stereo partly specified) | 11
20 | CC(Cc1ccccc1)(NC(=O)[C@@H]1CCCN1C(=O)Cc1ccccc1)C(=O)N[C@@H](CCCN=C(N)N)C(=O)O (stereo partly specified) (PhAc-Pro-[ξαMeF]-Arg-OH) | -2
21 | CC(Cc1ccccc1)(NC(=O)[C@@H]1CCCN1C(=O)CCCc1ccccc1)C(=O)N[C@@H](CCCN=C(N)N)C(=O)O (stereo partly specified) | 1

What follows are molecules tested on Canis familiaris (assay: Renal vasodilator activity in anesthetized dogs and percent change in renal vascular resistance (RVR) was determined at 3 ug/kg min).
Assay type: functional, Canis lupus familiaris
Outline: as §1

Row | Structure (SMILES) | Change [%]
22 | CC(Cc1ccccc1)(NC(=O)[C@@H]1CCCN1C(=O)CCCc1ccc(O)cc1)C(=O)N[C@@H](CCCN=C(N)N)C(=O)O (stereo partly specified) | -12
23 | CC(Cc1ccccc1)(NC(=O)[C@@H]1CCCN1C(=O)Cc1ccccc1)C(=O)N[C@@H](CCCN=C(N)N)C(=O)O (stereo partly specified) (PhAc-Pro-[ξαMeF]-Arg-OH) | -4
24 | CC(Cc1ccccc1)(NC(=O)[C@@H]1CCCN1C(=O)CCCc1ccccc1)C(=O)N[C@@H](CCCN=C(N)N)C(=O)O (stereo partly specified) | 3

These molecules were tested on Canis familiaris (assay: Renal vasodilator activity in anesthetized dogs and percent change in renal vascular resistance (RVR) was determined at 300 ug/kg min).
Assay type: functional, Canis lupus familiaris
Outline: as §1

Row | Structure (SMILES) | Change [%]
25 | CC(Cc1ccccc1)(NC(=O)[C@@H]1CCCN1C(=O)CCCc1ccc(O)cc1)C(=O)N[C@@H](CCCN=C(N)N)C(=O)O (stereo partly specified) | -11
26 | CC(Cc1ccccc1)(NC(=O)[C@@H]1CCCN1C(=O)Cc1ccccc1)C(=O)N[C@@H](CCCN=C(N)N)C(=O)O (stereo partly specified) (PhAc-Pro-[ξαMeF]-Arg-OH) | 7
27 | CC(Cc1ccccc1)(NC(=O)[C@@H]1CCCN1C(=O)CCCc1ccccc1)C(=O)N[C@@H](CCCN=C(N)N)C(=O)O (stereo partly specified) | 0

These molecules were tested on Canis familiaris (assay: Renal vasodilator activity in anesthetized dogs and percent change in heart rate (HR) was determined at 3 ug/kg min).
Assay type: functional, Canis lupus familiaris
Outline: as §1

Row | Structure (SMILES) | Change [%]
28 | CC(Cc1ccccc1)(NC(=O)[C@@H]1CCCN1C(=O)CCCc1ccc(O)cc1)C(=O)N[C@@H](CCCN=C(N)N)C(=O)O (stereo partly specified) | 0
29 | CC(Cc1ccccc1)(NC(=O)[C@@H]1CCCN1C(=O)Cc1ccccc1)C(=O)N[C@@H](CCCN=C(N)N)C(=O)O (stereo partly specified) (PhAc-Pro-[ξαMeF]-Arg-OH) | 9
30 | CC(Cc1ccccc1)(NC(=O)[C@@H]1CCCN1C(=O)CCCc1ccccc1)C(=O)N[C@@H](CCCN=C(N)N)C(=O)O (stereo partly specified) | -3.6

What follows are molecules tested on Canis familiaris (assay: Renal vasodilator activity in anesthetized dogs and percent change in mean arterial blood pressure (MABP) was determined at 300 ug/kg min).
Assay type: functional, Canis lupus familiaris
Outline: as §1

Row | Structure (SMILES) | Change [%]
31 | CC(Cc1ccccc1)(NC(=O)[C@@H]1CCCN1C(=O)CCCc1ccc(O)cc1)C(=O)N[C@@H](CCCN=C(N)N)C(=O)O (stereo partly specified) | 0
32 | CC(Cc1ccccc1)(NC(=O)[C@@H]1CCCN1C(=O)Cc1ccccc1)C(=O)N[C@@H](CCCN=C(N)N)C(=O)O (stereo partly specified) (PhAc-Pro-[ξαMeF]-Arg-OH) | 5
33 | CC(Cc1ccccc1)(NC(=O)[C@@H]1CCCN1C(=O)CCCc1ccccc1)C(=O)N[C@@H](CCCN=C(N)N)C(=O)O (stereo partly specified) | 1

The molecules below were run on Canis familiaris (assay: Renal vasodilator activity in anesthetized dogs and percent change in renal blood flow (RBF) was determined at 30 ug/kg min).
Assay type: functional, Canis lupus familiaris, Kidney
Outline: as §1

Row | Structure (SMILES) | Change [%]
34 | CC(Cc1ccccc1)(NC(=O)[C@@H]1CCCN1C(=O)CCCc1ccc(O)cc1)C(=O)N[C@@H](CCCN=C(N)N)C(=O)O (stereo partly specified) | 12
35 | CC(Cc1ccccc1)(NC(=O)[C@@H]1CCCN1C(=O)Cc1ccccc1)C(=O)N[C@@H](CCCN=C(N)N)C(=O)O (stereo partly specified) (PhAc-Pro-[ξαMeF]-Arg-OH) | 0
36 | CC(Cc1ccccc1)(NC(=O)[C@@H]1CCCN1C(=O)CCCc1ccccc1)C(=O)N[C@@H](CCCN=C(N)N)C(=O)O (stereo partly specified) | 4.6

Reference: ChEMBL document CHEMBL1122774, “Tri- and tetrapeptide analogues of kinins as potential renal vasodilators” (J Med Chem, 1984)
